Experimental data taken from ChEMBL document CHEMBL3120102, “Structure-based design, synthesis and biological evaluation of novel anthra[1,2-d]imidazole-6,11-dione homologues as potential antitumor agents” (2013).

Tested on: MDA-MB-468
Experiment: Cytotoxicity against human MDA-MB-468 cells assessed as cell growth at 10 uM after 48 hrs by SRB assay
Format: functional
Settings: MDA-MB-468, 48 h, read-out: Activity
In short: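 First stage of the NCI 60 human tumour cell line screen: a single dose is tested against every line. Cell growth is read as cellular protein by sulforhodamine B colorimetry after 48 h of drug exposure, with reference to a time-zero control and to untreated plates.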

For `O=C1c2ccccc2C(=O)c2c1ccc1nc3n(c21)CCS3`, which growth at 10 µM is on record?
The growth at 10 µM was 69.7%.
